Measured values as given in ChEMBL document CHEMBL1132528, “A novel molecular design of thrombin receptor antagonist” (Bioorg Med Chem Lett, 1999).
The source made the active and inactive calls. No cut-off for these calls is given here. Peptide text beside a SMILES is read from it.

Key:
[1] = target: T1, Proteinase-activated receptor 1 (Homo sapiens) (UniProt P25116); experiment: Thrombin receptor antagonistic activity was evaluated by the inhibition of platelet aggregation induced by the agonist SFLLRNP; IA means inactive; format: functional
T1 sequence (whole entry): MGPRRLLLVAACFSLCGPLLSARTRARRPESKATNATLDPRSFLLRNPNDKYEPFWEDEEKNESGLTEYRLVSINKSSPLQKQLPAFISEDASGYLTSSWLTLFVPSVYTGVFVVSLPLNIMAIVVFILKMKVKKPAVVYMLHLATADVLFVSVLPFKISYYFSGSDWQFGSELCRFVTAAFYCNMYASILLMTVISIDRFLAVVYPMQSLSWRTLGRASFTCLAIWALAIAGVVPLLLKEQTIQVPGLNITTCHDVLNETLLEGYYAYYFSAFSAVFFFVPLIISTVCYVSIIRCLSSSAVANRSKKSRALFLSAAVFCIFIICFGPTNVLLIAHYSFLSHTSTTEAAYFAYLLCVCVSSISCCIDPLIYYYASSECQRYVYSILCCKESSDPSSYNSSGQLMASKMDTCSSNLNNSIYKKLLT
Outline: (§1)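 Human platelet-rich plasma from drug-free healthy donors. Test peptide (e.g. 100 μM) was incubated in the plasma for 3 min, then SFLLRNP agonist was added to induce aggregation. Inhibition of aggregation was measured; IC50 came from dose-dependent inhibition.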

[2] = organism: Homo sapiens; experiment: Platelet aggregation activity of the compound; IA means inactive; format: functional, organism-based
Outline: (§2)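 Human platelet-rich plasma from healthy donors who had taken no medication for the previous two weeks. Synthetic peptides were added directly and scored for their ability to induce platelet aggregation.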

[3] = target: T1, Proteinase-activated receptor 1 (Homo sapiens); experiment: Thrombin receptor antagonistic activity was evaluated by the inhibition of platelet aggregation induced by the agonist SFLLRNP; format: functional; parameters: scale not given: the % may be the effect or the level left; outline: as §1
[4] = organism: Homo sapiens; experiment: Platelet aggregation activity of the compound; format: functional, organism-based; outline: as §2

| SMILES | Activity [1] | EC50 [2] | Activity [3] [%] | EC50 [4] [µM] |
| --- | --- | --- | --- | --- |
| CC(C)C[C@H](NC(=O)[C@H](CC(C)C)NC(=O)[C@H](CC(=O)O)NC(=O)[C@@H](N)CO)C(=O)N[C@@H](CCCN=C(N)N)C(=O)N[C@@H](CC(N)=O)C(=O)N1CCC[C@H]1C(=O)O (H-SDLLRNP-OH) | inactive | Not Active |  |  |
| CC(C)C[C@H](NC(=O)[C@H](CC(C)C)NC(=O)[C@H](Cc1ccccc1)NC(=O)[C@@H](N)CC(=O)O)C(=O)N[C@@H](CCCN=C(N)N)C(=O)N[C@@H](CC(N)=O)C(=O)N1CCC[C@H]1C(=O)O (H-DFLLRNP-OH) | inactive | Not Active |  |  |
| CC(C)C[C@H](NC(=O)[C@H](CC(=O)O)NC(=O)[C@H](Cc1ccccc1)NC(=O)[C@@H](N)CO)C(=O)N[C@@H](CCCN=C(N)N)C(=O)N[C@@H](CC(N)=O)C(=O)N1CCC[C@H]1C(=O)O (H-SFDLRNP-OH) |  | Not Active | 19 |  |
| CC(C)C[C@H](NC(=O)[C@H](CC(C)C)NC(=O)[C@H](Cc1ccccc1)NC(=O)[C@@H](N)CO)C(=O)N[C@@H](CCCN=C(N)N)C(=O)N[C@@H](CC(=O)O)C(=O)N1CCC[C@H]1C(=O)O (H-SFLLRDP-OH) | inactive |  |  | 4.36 |
| CC(C)C[C@H](NC(=O)[C@H](CC(C)C)NC(=O)[C@H](Cc1ccccc1)NC(=O)[C@@H](N)CO)C(=O)N[C@@H](CCCN=C(N)N)C(=O)N[C@@H](CC(N)=O)C(=O)N1CCC[C@H]1C(=O)O (H-SFLLRNP-OH) | inactive |  |  | 4.27 |
| CC(C)C[C@H](NC(=O)[C@H](Cc1ccccc1)NC(=O)[C@@H](N)CO)C(=O)N[C@@H](CC(=O)O)C(=O)N[C@@H](CCCN=C(N)N)C(=O)N[C@@H](CC(N)=O)C(=O)N1CCC[C@H]1C(=O)O (H-SFLDRNP-OH) | inactive | Not Active |  |  |
| CC(C)C[C@H](NC(=O)[C@H](CC(C)C)NC(=O)[C@H](Cc1ccccc1)NC(=O)[C@@H](N)CO)C(=O)N[C@@H](CC(=O)O)C(=O)N[C@@H](CC(N)=O)C(=O)N1CCC[C@H]1C(=O)O (H-SFLLDNP-OH) | inactive | Not Active |  |  |
| CC(C)C[C@H](NC(=O)[C@H](CC(C)C)NC(=O)[C@H](Cc1ccccc1)NC(=O)[C@@H](N)CO)C(=O)N[C@@H](CCCN=C(N)N)C(=O)N[C@@H](CC(N)=O)C(=O)N[C@@H](CC(=O)O)C(=O)O (H-SFLLRND-OH) | inactive |  |  | 4.27 |
